Test results reported in ChEMBL document CHEMBL1143908, “Functionalized chalcones as selective inhibitors of P-glycoprotein and breast cancer resistance protein” (Bioorg Med Chem, 2008).

Columns and labels:
[1] = target: T1, ATP-dependent translocase ABCB1 (Homo sapiens, UniProt P08183); test: Inhibition of human multidrug resistant gene Pgp expressed in MDCK2 cells assessed as calcein-AM accumulation at 10 uM after 40 mins; assay type: cell-based; set-up: scale not given: the % may be the effect or the level left; details: mdck-ii
[2] = target: T2, Broad substrate specificity ATP-binding cassette transporter ABCG2 (Homo sapiens, UniProt Q9UNQ0); test: Inhibition of human BCRP mediated mitoxantrone accumulation in mitoxantrone resistant MCF7 cells at 5 uM by flow cytometry; assay type: cell-based; set-up: scale not given: the % may be the effect or the level left; details: mcf7, 5 µM
T2 sequence (Q9UNQ0 whole entry): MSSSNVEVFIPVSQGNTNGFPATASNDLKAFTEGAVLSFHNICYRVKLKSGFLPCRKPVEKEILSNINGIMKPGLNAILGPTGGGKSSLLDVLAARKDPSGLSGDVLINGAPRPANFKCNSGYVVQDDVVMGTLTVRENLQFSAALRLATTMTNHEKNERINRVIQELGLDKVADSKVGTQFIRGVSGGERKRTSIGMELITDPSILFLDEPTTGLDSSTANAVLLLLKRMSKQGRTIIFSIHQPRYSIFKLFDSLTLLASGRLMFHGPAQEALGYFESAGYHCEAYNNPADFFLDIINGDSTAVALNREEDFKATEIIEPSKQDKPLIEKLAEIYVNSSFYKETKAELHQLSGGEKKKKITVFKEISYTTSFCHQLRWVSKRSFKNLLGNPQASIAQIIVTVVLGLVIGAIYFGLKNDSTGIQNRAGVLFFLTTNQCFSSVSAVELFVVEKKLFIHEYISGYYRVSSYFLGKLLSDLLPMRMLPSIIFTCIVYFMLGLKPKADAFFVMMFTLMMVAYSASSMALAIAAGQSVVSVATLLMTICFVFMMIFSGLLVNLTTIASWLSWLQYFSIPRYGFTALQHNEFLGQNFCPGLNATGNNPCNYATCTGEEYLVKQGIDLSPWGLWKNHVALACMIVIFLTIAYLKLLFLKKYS
Method in brief: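 MCF-7/MX cells (selected in 250 nM mitoxantrone) trypsinized and resuspended at ~10^6 cells/ml in serum-free RPMI. Preincubated 15 min at 37 °C with compound (5 uM final) or vehicle (0.5% DMSO), then mitoxantrone 3 uM final added for 30 min. Stopped with ice-cold PBS and washed. Read by flow cytometry (488 nm excitation, 670 nm bandpass) as % area right of a marker set on MCF-7/WT autofluorescence (<5%). n = 4; FTC 10 uM as positive control.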

[3] = target: T1, ATP-dependent translocase ABCB1; test: Inhibition of human wild type gene Pgp expressed in MDCK2 cells assessed as calcein-AM accumulation at 1 uM; assay type: cell-based; details: mdck-ii
Method in brief: (§1)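 MDCKII/WT or human MDR1-transfected MDCKII/MDR1 cells (passages 8-17) seeded at 5.0 x 10^4 cells/well and cultured 24 h. Washed, then preincubated 30 min at 37 °C with compound in DMSO-HBSS (≤1% DMSO). Calcein-AM added to 2 uM final, and fluorescence (ex 485/em 535 nm) read every 10 min over 40 min. Accumulation taken at 40 min relative to untreated MDCKII/MDR1, or scaled to the WT-minus-MDR1 fluorescence difference.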

[4] = target: T1, ATP-dependent translocase ABCB1; test: Inhibition of human multidrug resistant gene Pgp expressed in MDCK2 cells assessed as calcein-AM accumulation at 1 uM; assay type: cell-based; details: mdck-ii; method in brief: as §1
MCF7 [5] = test: Antiproliferative activity against adriamycin resistant human MCF7 cells after 72 hrs by MTT assay; assay type: functional, cell-based; details: MCF7, 72 h
Method in brief: (§2)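 MCF-7/WT and MCF-7/Adr cells (Adr line kept in medium with 10 uM doxorubicin; RPMI 1640, 10% FBS) exposed to compound for 72 h. MTT then added for 3 h, cells washed with PBS, and formazan dissolved in DMSO. Absorbance read at 590 nm, 3 determinations per concentration, IC50 derived from the concentration-response curve.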

MCF7 [6] = test: Antiproliferative activity against wild type human MCF7 cells after 72 hrs by MTT assay; assay type: functional, cell-based; details: MCF7, 72 h; method in brief: as §2
P-gp (ABCB1), wild type = P-gp (ABCB1), wild type (Homo sapiens, UniProt P08183); test: Inhibition of human wild type Pgp expressed in MDCK2 cells assessed as calcein-AM accumulation at 50 uM after 40 mins; assay type: cell-based, MDCK-II; details: MDCK2 cells expressing human wild type Pgp, probe calcein-AM; method in brief: as §1
[7] = target: T2, Broad substrate specificity ATP-binding cassette transporter ABCG2; test: Inhibition of human BCRP mediated mitoxantrone accumulation in mitoxantrone resistant MCF7 cells at 10 uM by flow cytometry; assay type: cell-based; set-up: scale not given: the % may be the effect or the level left; details: mcf7, 10 µM
Method in brief: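 MCF-7/MX cells are maintained in 250 nM mitoxantrone, then trypsinized, washed in ice-cold PBS and resuspended in serum-free RPMI 1640. They are pre-incubated 15 min at 37 °C with compound or vehicle (0.5% v/v DMSO), then exposed to mitoxantrone (3 uM final) for 30 min. Uptake is stopped with ice-cold PBS and cells are washed. Flow cytometry uses 488 nm excitation and a 670 nm filter. The read-out is % area beyond a marker set on MCF-7/WT autofluorescence (<5%).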

[8] = target: T2, Broad substrate specificity ATP-binding cassette transporter ABCG2; test: Inhibition of human BCRP mediated mitoxantrone accumulation in wild type MCF7 cells at 5 uM by flow cytometry; assay type: cell-based; set-up: scale not given: the % may be the effect or the level left; details: mcf7, 5 µM

T1 sequence (P08183 whole entry): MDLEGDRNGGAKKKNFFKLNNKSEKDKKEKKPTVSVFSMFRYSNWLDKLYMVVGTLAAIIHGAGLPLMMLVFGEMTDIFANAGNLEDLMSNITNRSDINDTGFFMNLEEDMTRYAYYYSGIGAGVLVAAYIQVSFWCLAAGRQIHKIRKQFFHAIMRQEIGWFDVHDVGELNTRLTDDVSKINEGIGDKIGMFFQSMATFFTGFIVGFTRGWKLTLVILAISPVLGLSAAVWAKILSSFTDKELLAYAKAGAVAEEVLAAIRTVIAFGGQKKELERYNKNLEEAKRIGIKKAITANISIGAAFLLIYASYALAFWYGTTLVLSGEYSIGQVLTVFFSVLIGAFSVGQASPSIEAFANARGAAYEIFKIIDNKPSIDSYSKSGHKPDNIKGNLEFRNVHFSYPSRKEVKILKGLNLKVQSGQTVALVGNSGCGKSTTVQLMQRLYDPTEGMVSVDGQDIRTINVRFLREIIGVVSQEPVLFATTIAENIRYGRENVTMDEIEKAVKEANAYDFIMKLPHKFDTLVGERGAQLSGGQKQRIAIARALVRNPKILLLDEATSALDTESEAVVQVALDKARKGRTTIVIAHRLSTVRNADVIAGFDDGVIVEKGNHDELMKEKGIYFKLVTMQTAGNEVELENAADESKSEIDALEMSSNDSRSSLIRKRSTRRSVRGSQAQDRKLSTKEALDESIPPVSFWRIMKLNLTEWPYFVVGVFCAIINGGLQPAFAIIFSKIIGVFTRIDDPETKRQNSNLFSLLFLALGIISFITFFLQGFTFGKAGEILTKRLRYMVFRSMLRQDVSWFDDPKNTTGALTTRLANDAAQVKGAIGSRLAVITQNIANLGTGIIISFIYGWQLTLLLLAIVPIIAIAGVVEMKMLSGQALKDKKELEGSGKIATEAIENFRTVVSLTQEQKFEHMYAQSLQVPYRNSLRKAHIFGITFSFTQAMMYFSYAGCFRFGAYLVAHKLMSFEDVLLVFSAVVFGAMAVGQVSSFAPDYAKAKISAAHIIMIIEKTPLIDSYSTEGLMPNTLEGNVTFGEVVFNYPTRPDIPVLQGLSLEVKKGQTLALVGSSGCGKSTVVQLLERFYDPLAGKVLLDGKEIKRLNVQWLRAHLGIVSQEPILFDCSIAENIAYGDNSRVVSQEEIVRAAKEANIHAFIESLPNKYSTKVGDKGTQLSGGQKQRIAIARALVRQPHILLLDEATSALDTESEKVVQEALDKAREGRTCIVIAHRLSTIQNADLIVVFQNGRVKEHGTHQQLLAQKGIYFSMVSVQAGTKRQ
Chain of P-gp (ABCB1), wild type (P08183 whole entry): as above

SMILES	Activity [1] [%]	other results
COc1ccc(/C=C/C(=O)c2ccc(OC)c(OC)c2OC)c(OC)c1	174	
COc1ccc(C(=O)/C=C/c2ccc(Cl)cc2)c(OC)c1	101	Activity [2]: 348.6%
COc1ccc(/C=C/C(=O)c2ccc(OC)cc2OC)c(OC)c1	172	
COc1ccc(C(=O)/C=C/c2ccc(N3CCN(C)CC3)cc2)c(OC)c1	159	
COc1ccc(/C=C/C(=O)c2ccc(N3CCNCC3)cc2)c(OC)c1	216	Activity [3]: Active; Activity [2]: 188.4%; Activity [4]: Active; IC50 (MCF7 [5]): 21.5 µM
COc1cc(OC)c(C2CCN(C)CC2)cc1C(=O)/C=C/c1ccncc1	117	
O=C(/C=C/c1ccccc1Cl)c1ccc(N2CCNCC2)cc1	139	
COc1cc(OC)c(C2CCN(C)CC2)cc1C(=O)/C=C/c1cccnc1	170	
O=C(/C=C/c1ccc(Cl)cc1)c1ccc(N2CCCCC2)cc1	103	
COc1cc(OC)c(N2CCN(C)CC2)cc1C(=O)/C=C/c1ccc(N2CCN(C)CC2)cc1	107	
COc1cc(OC)c(C2CCN(C)CC2)cc1C(=O)/C=C/c1ccccn1	164	
COc1ccc(C2CCN(C)CC2)cc1C(=O)/C=C/c1ccccc1	178	
CCN1CCC(c2cc(C(=O)/C=C/c3ccccc3Cl)c(OC)cc2OC)CC1	280	Activity [3]: Active; IC50 (MCF7 [6]): 2.6 µM; inhibition at 40 min, 50 µM (P-gp (ABCB1), wild type): > 100%; Activity [4]: Active; IC50 (MCF7 [5]): 3.6 µM
CCN1CCC(c2cc(C(=O)/C=C/c3ccccc3)c(OC)cc2OC)CC1	256	Activity [3]: Active; IC50 (MCF7 [6]): 4.8 µM; Activity [4]: Active; IC50 (MCF7 [5]): 6.1 µM
CCN1CCC(c2cc(C(=O)/C=C/c3ccc(Cl)cc3)c(OC)cc2OC)CC1	247	
CCN1CCC(c2cc(C(=O)/C=C/c3ccc(N4CCN(C)CC4)cc3)c(OC)cc2OC)CC1	120	
CCN1CCC(c2cc(C(=O)/C=C/c3ccncc3)c(OC)cc2OC)CC1	151	
COc1ccc(C(=O)/C=C/c2ccc(C(F)(F)F)cc2)c(OC)c1	103	
COc1cc(OC)c(C2CCN(C)CC2)cc1C(=O)/C=C/c1ccc(N2CCN(C)CC2)cc1	102	
COc1cc(OC)c(N2CCN(C)CC2)cc1C(=O)/C=C/c1ccccc1	176	
O=C(/C=C/c1ccc(Cl)cc1)c1ccc(N2CCNCC2)cc1	135	
COc1cc(OC)c(C2CCN(C)CC2)c(O)c1C(=O)/C=C/c1ccc(N2CCN(C)CC2)cc1	118	
COc1ccc(/C=C/C(=O)c2ccc(N3CCCCC3)cc2)c(OC)c1	178	
COc1cc(OC)c(N2CCN(C)CC2)cc1C(=O)/C=C/c1ccccc1Cl	222	
O=C(/C=C/c1ccccc1)c1ccc(N2CCCCC2)cc1	112	
COc1ccc2c3c([nH]c2c1)[C@H](C=C(C)C)N1C(=O)[C@@H]2CCCN2C(=O)[C@@H]1C3 [FUMITREMORGIN]		Activity [7]: 274.5%
O=C1c2c(O)ccc(O)c2C(=O)c2c(NCCNCCO)ccc(NCCNCCO)c21 [MITOXANTRONE]		Activity [8]: 439.2%
